Measurements published in ChEMBL document CHEMBL5036356, “Spatial Distribution and Stability of Cholinesterase Inhibitory Protoberberine Alkaloids from Papaver setiferum” (J Nat Prod, 2022).

Legend:
Acetylcholinesterase [1] = biological target: Acetylcholinesterase (Electrophorus electricus, UniProt O42275); test: Inhibition of electrical eel AChE using acetylthiocholine chloride as substrate incubated for 5 mins by DTNB reagent based Ellman's method
Outline: (§1)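 Enzyme stocks (commercial eel AChE, human recombinant AChE or horse serum BChE) at 0.0075 U/mL in 100 mM potassium phosphate, pH 7.4, added to start the reaction. Acetylthiocholine chloride 1 mM and DTNB 0.5 mM final. Compounds were taken from 5 mg/mL methanol stocks and serially diluted in buffer, with methanol blanks. Rate read at 405 nm, 25 °C, for 5 min. IC50 reported as mean ± SEM of at least three repeats.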

Cholinesterase = Cholinesterase (Equus caballus, UniProt P81908); test: Inhibition of horse serum BChE incubated for 5 mins by DTNB reagent based Ellman's method
Outline: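 Enzyme stocks (commercial eel AChE, human recombinant AChE or horse serum BChE) at 0.0075 U/mL in 100 mM potassium phosphate, pH 7.4, added to start the reaction. Acetylthiocholine chloride 1 mM and DTNB 0.5 mM final. Compounds were taken from 5 mg/mL methanol stocks and serially diluted in buffer, with methanol blanks. IC50 reported as mean ± SEM of at least three repeats.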

Acetylcholinesterase [2] = biological target: Acetylcholinesterase (Homo sapiens, UniProt P22303); test: Inhibition of human recombinant AChE using acetylthiocholine chloride as substrate incubated for 5 mins by DTNB reagent based Ellman's method; outline: as §1
Acetylcholinesterase (Homo sapiens, UniProt P22303), sequence (P22303 whole entry): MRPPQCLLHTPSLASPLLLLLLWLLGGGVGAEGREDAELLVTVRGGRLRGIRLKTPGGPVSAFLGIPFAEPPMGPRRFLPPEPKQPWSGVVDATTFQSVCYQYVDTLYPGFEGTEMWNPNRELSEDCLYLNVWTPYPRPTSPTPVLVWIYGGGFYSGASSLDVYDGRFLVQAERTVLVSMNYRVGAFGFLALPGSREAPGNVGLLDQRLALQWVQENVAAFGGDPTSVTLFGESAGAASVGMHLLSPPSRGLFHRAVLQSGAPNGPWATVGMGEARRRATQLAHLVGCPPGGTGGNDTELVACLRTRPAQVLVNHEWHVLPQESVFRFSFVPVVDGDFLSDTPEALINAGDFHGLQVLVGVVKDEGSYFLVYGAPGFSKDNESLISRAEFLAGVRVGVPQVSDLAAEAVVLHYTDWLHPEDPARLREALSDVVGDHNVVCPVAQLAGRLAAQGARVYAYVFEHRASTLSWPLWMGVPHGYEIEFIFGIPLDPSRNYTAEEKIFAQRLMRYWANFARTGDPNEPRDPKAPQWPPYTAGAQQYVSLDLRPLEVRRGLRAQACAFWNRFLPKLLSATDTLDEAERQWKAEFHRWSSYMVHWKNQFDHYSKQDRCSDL

Cholinesterase, sequence (P81908 whole entry): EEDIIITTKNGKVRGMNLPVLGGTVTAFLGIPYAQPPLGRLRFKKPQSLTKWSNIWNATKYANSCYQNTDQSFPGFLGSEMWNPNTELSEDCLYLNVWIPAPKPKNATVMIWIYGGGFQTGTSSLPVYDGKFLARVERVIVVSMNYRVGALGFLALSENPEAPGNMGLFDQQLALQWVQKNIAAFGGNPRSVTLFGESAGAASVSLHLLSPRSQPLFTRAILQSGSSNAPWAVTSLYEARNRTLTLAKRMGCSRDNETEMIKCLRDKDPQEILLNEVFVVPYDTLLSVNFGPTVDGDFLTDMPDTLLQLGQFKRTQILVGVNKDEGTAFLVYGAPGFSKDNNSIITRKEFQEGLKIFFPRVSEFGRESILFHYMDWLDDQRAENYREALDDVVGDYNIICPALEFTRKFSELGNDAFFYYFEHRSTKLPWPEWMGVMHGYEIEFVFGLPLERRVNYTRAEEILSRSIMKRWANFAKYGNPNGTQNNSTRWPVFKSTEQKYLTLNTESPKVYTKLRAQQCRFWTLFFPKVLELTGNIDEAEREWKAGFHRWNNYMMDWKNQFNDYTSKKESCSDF
Acetylcholinesterase (Electrophorus electricus, UniProt O42275), sequence (O42275 whole entry): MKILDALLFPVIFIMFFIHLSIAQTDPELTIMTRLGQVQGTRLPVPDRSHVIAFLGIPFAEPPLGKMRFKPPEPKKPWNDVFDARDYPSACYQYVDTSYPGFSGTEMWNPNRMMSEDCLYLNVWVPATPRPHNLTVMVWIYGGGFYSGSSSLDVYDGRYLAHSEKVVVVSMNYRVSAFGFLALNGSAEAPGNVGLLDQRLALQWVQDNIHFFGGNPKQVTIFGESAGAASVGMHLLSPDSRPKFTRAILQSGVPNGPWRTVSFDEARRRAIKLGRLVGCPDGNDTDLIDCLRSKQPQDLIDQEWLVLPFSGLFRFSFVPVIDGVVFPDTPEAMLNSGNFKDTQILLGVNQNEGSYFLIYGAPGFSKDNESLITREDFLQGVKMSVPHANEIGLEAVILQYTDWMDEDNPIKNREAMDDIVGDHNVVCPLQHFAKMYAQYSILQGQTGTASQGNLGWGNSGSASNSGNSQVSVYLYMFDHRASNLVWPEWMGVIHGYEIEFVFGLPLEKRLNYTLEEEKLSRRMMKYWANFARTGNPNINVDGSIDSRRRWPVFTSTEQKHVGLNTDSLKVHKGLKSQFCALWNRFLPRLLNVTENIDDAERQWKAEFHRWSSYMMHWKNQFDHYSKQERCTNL

COc1cc(C[C@H]2c3cc(O)c(OC)cc3CC[N+]2(C)C)ccc1O
Not Active: IC50 (Acetylcholinesterase [1]) | Ki (Acetylcholinesterase [1]) | Ki (Cholinesterase) | IC50 (Acetylcholinesterase [2]) | Ki (Acetylcholinesterase [2])

COc1cc2c(cc1O)[C@H](Cc1ccc(OC)c(OC)c1)[N+](C)(C)CC2
Not Active: IC50 (Acetylcholinesterase [1]) | Ki (Acetylcholinesterase [1]) | Ki (Cholinesterase) | IC50 (Acetylcholinesterase [2]) | Ki (Acetylcholinesterase [2])

COC1=C[C@]23CCN(C)[C@H](Cc4ccc(OC)c(O)c42)C3=CC1=O [SALUTARIDINE]
Not Active: IC50 (Acetylcholinesterase [1]) | Ki (Acetylcholinesterase [1]) | Ki (Cholinesterase) | IC50 (Acetylcholinesterase [2]) | Ki (Acetylcholinesterase [2])

COc1cc2c3c(c1O)-c1c(cccc1OC)C[C@@H]3N(C)CC2
Not Active: IC50 (Acetylcholinesterase [2]) | Ki (Acetylcholinesterase [2])

COc1cc2c3c(c1O)-c1c(cccc1OC)C[C@@H]3[N+](C)(C)CC2
Not Active: IC50 (Acetylcholinesterase [1]) | Ki (Acetylcholinesterase [1]) | IC50 (Acetylcholinesterase [2]) | Ki (Acetylcholinesterase [2])

O=[N+]([O-])CCc1ccc(O[C@@H]2O[C@H](CO[C@@H]3OC[C@@H](O)[C@H](O)[C@H]3O)[C@@H](O)[C@H](O)[C@H]2O)cc1
Not Active: IC50 (Acetylcholinesterase [1]) | Ki (Acetylcholinesterase [1]) | IC50 (Cholinesterase) | Ki (Cholinesterase) | IC50 (Acetylcholinesterase [2]) | Ki (Acetylcholinesterase [2])
